Compounds with a hit are over-represented: about 3.8% of the library has one in this group of screens.
RAM network inh: yeast RAM network inhibition; S. cerevisiae dse1pr::URA3 reporter, 5-FOA growth OD615, 2 d; analog-sensitive cbk1-as2 kinase mutant strain; inhibition, % at 50 µM; 190,000 tested, 1.8% active; AID 868;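 active = inhibition above a set limit, 3 SD over mean compound inhibition, cut at about 8.4% in these data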;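 also: 0% = DMSO-only wells with no growth and 100% = 10 µM 1-NA-PP1 full growth; inhibition rescues growth on 5-FOA so higher OD means more RAM inhibition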
NPY Y2 blocker: blocks the human neuropeptide Y Y2 receptor; P49146; NPY-Y2 expressing cells, antagonist mode; inhibition, % at 2.7 µM; 140,000 tested, 0.99% active; in the data active = inhibition above about 17%;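 also: 0% = vehicle with agonist challenge and 100% = reference antagonist with challenge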
INS promoter inh: TRM-6 insulin promoter activity inhibition. AID 1273. TRM-6 cells, insulin promoter-eGFP reporter, imaging; reporter expression induced with tamoxifen. 130,000 tested, 0.9% active. inhibition, % at 2 µM;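 active = inhibition above the mean plus 3 SD, with well images judged a real hit on visual review, cut at about 60% in these data, passing the limit was not always enough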
NPY Y1 blocker: blocks the human neuropeptide Y Y1 receptor. P25929. HEK293-CNG Y1 cells, membrane potential fluorescence; NPY at EC95, then isoproterenol. inhibition, % at 3.6 µM. 200,000 tested, 1% active;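 active = inhibition above the campaign mean inhibition of all tested compounds plus 3 SD, cut at about 20% in these data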;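 also: 0% = DMSO wells given NPY plus isoproterenol and 100% = isoproterenol alone without NPY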
Target sequence (P25929 whole entry, looked up): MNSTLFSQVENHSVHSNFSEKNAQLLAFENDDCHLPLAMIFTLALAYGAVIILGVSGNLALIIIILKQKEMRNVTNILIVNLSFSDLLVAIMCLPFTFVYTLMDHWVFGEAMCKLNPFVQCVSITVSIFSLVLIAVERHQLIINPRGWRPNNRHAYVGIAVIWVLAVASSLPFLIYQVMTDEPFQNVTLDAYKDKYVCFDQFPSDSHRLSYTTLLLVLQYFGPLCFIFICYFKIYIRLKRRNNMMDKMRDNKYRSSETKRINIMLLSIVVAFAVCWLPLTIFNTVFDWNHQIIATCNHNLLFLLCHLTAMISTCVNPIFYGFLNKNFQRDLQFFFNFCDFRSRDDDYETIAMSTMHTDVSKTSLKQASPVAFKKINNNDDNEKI
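Material: HEK293 Y1/CNG channel cell line | Also added: NPY (25 nM), isoproterenol (1 µM), Ro 20-1724 (25 µM) | Compound: One concentration, 3.6 µM, in 0.4% DMSO | Schedule: 3 h dye uptake, 1 h room-temperature compound, 45 min post-isoproterenol | Signal: Membrane-potential fluorescent dye readout | Read-out: % inhibition of NPY effect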
NPY1 pot ag: human NPY-Y1 potentiation or agonism, primary screen; P25929; NPY-Y1 expressing cells, potentiator/agonist activation; activation, % at 3.6 µM; 220,000 tested, 0.37% active; AID 1304; in the data active = activation above about 33%, passing the limit was not always enough;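 also: cells stimulated with NPY at EC10 then isoproterenol at EC100; 0% = low agonist plus stimulus and 100% = saturating agonist plus stimulus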
NPY2 pot ag: potentiators or agonists of human neuropeptide Y receptor Y2 | 220,000 tested, 0.45% active | activation, % at 3.6 µM | cells expressing NPY-Y2, potentiator/agonist read-out; in the data active = activation above about 27%;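 also: cells stimulated with NPY near EC25 plus isoproterenol at EC100; 0% = vehicle plus submaximal agonist and 100% = vehicle plus saturating agonist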
RAM 5-FOA: RAM network inhibitors in efflux-deficient yeast | S. cerevisiae efflux-deficient reporter strain, 5-FOA growth OD615, 2 days | shares compounds with RAM network inh | 1,200 tested, under 10 active | max inhibition, % | AID 1305; call rule not given here;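 also: plate controls were vehicle for no effect and reference inhibitor for full effect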
Numbers without * were called inactive.

CCSC1=N/C(=C\c2ccc(-c3ccccc3[N+](=O)[O-])o2)C(=O)S1 was read as RAM network inh 14*, NPY Y2 blocker 4, INS promoter inh 26, NPY Y1 blocker -2, NPY1 pot ag -13, NPY2 pot ag 0 and RAM 5-FOA 3.
O=S1(=O)CC(O)C(N(CCO)C(=S)Nc2ccccc2)C1 (stereo not given) was read as NPY1 pot ag -3 and NPY2 pot ag -7.
Screening COc1ccc(C(=O)Nc2ccc(Cl)cc2C(=O)NCCN2CCOCC2)cc1 returned RAM network inh 1, NPY Y2 blocker 2, INS promoter inh -5, NPY Y1 blocker 2, NPY1 pot ag 6 and NPY2 pot ag -12.
CCCCCCN(C(=O)CCCCCN1C(=O)NC(c2ccc(-c3ccccc3)cc2)C(C(=O)OCc2ccccc2)=C1C)C(C(=O)NCCCC)c1ccc(OCC(=O)OC)cc1 (stereo not given) was read as RAM network inh 13*, NPY Y2 blocker -1, INS promoter inh -5, NPY Y1 blocker 1, NPY1 pot ag -24, NPY2 pot ag -10 and RAM 5-FOA 6.
For CC(=O)c1ccc(OC(=O)CCN2c3ccccc3Sc3ccccc32)cc1 the results were RAM network inh 11*, NPY Y2 blocker 2, INS promoter inh 34, NPY Y1 blocker 0, NPY1 pot ag 5, NPY2 pot ag 1 and RAM 5-FOA 3.
For COc1cccc(/C=C/C(=C2/C(=O)N(c3ccccc3)N=C2C)c2ccccc2)c1OC the results were RAM network inh 7, NPY Y2 blocker -1, NPY Y1 blocker 1, NPY1 pot ag -2 and NPY2 pot ag 8.
Screening CCN(Cc1ccccc1)c1ccc(/C=C(\C#N)c2ccccn2)cc1 returned RAM network inh 17*, NPY Y2 blocker 3, NPY Y1 blocker 6, NPY1 pot ag 37, NPY2 pot ag 14 and RAM 5-FOA 10.
CC(=O)c1ccc(N(C(=O)CS(=O)CC(=O)Nc2ccc(F)cc2)C(C(=O)NC2CCCCC2)c2cccs2)cc1 (stereo not given) was read as RAM network inh 18*, NPY Y2 blocker 1, INS promoter inh -50, NPY Y1 blocker 1, NPY1 pot ag 5, NPY2 pot ag 3 and RAM 5-FOA 2.
CC(C1CC1)N(Cc1ccccc1)C(=O)NC(=O)c1ccccc1 (stereo not given) was read as RAM network inh 1, NPY Y1 blocker -2, NPY1 pot ag 0 and NPY2 pot ag 0.
Screening O=C(OCc1nnc(-c2ccccc2)o1)C12CC3CC(CC(Br)(C3)C1)C2 returned RAM network inh 21*, INS promoter inh 0, NPY Y1 blocker 3, NPY1 pot ag -6, NPY2 pot ag -21 and RAM 5-FOA 2.
For COC(=O)c1ccc(Cn2c(O)c(N=NC(N)=S)c3ccccc32)o1 the results were NPY1 pot ag -3 and NPY2 pot ag -20.
`Cc1c(Cl)cccc1S(=O)(=O)N1CCC(C(=O)NNC(=O)C2CC2)CC1` gave RAM network inh 2, NPY Y1 blocker -3, NPY1 pot ag 14 and NPY2 pot ag -9.
`CCCCN1C(=O)/C(=C/C=C2\SCCN2C)SC1=S` gave RAM network inh 13*, INS promoter inh -408, NPY Y1 blocker 0, NPY1 pot ag 11, NPY2 pot ag 0 and RAM 5-FOA 2.
Screening CN(C(=O)COC(=O)c1sc2ccccc2c1Cl)C1CCCCC1 returned RAM network inh 14*, NPY Y2 blocker 6, INS promoter inh 7, NPY Y1 blocker 5, NPY1 pot ag -23, NPY2 pot ag 3 and RAM 5-FOA 3.
CC[C@@H](C)C(NC(=O)OC(C)(C)C)c1cn([C@@H](Cc2cc3ccccc3[nH]2)C(=O)N2CCN(C(=O)OC(C)(C)C)CC2)nn1 (stereo not given in full) was read as RAM network inh 4, NPY Y1 blocker -4, NPY1 pot ag 12 and NPY2 pot ag -47.
CC(C)Oc1cccc(C(=O)NC(=S)Nc2cccc(C(F)(F)F)c2)c1 was read as RAM network inh 12*, NPY Y2 blocker 2, NPY Y1 blocker 6, NPY1 pot ag -26, NPY2 pot ag -19 and RAM 5-FOA 2.
`Nc1ccc(C(=O)c2cccs2)cc1[N+](=O)[O-]` gave RAM network inh 13*, INS promoter inh 12, NPY Y1 blocker 1, NPY1 pot ag 19, NPY2 pot ag -1 and RAM 5-FOA 13.
Screening CC/C(=N/Nc1ccccc1)c1cnnc(-c2ccccc2)n1 returned RAM network inh 5, NPY Y2 blocker 2, INS promoter inh -248, NPY Y1 blocker -1, NPY1 pot ag -8 and NPY2 pot ag -2.
For COc1ccc(/C=C/C(=O)c2ccccc2)c(OC)c1 the results were RAM network inh 1, NPY Y1 blocker 0, NPY1 pot ag -23 and NPY2 pot ag -10.
`CC(C)OC(=O)C(C#N)c1nc2ccccc2nc1N1CCCC1` (stereo not given) gave RAM network inh 3, NPY Y2 blocker 2, NPY Y1 blocker 1, NPY1 pot ag 10 and NPY2 pot ag -16.
For CC1=C(C(=O)OC2CCCC2)C(c2coc3ccccc3c2=O)C2=C(CC(C)(C)CC2=O)N1 (stereo not given) the results were NPY1 pot ag 16 and NPY2 pot ag 7.
CCCS(=O)(=O)c1c(S(=O)(=O)CCC)c2c(N)cccn2c1C(=O)c1ccc(F)cc1 was read as RAM network inh 3, NPY Y2 blocker -3, NPY Y1 blocker -8, NPY1 pot ag -6 and NPY2 pot ag 16.
For Cc1nn(-c2ccccn2)c2nc(-c3cccs3)cc(C(=O)NCc3ccco3)c12 the results were RAM network inh 4, NPY Y2 blocker 4, INS promoter inh 9, NPY Y1 blocker 17, NPY1 pot ag 3 and NPY2 pot ag -2.
`COc1ccccc1N(C(=O)c1snc(C(N)=O)c1N)C(C(=O)NCCC(C)C)c1ccco1` (stereo not given) gave RAM network inh 2, NPY Y2 blocker 9, INS promoter inh 0, NPY Y1 blocker 9, NPY1 pot ag -33 and NPY2 pot ag -14.
For FC(F)(F)c1nnc(-c2ccccc2)nc1Sc1ccccc1 the results were RAM network inh 8, NPY Y2 blocker 0, INS promoter inh -30, NPY Y1 blocker 4, NPY1 pot ag -17 and NPY2 pot ag -9.
O=c1c(/C=N/O)coc2ccc3ccccc3c12 was read as RAM network inh 23*, NPY Y2 blocker 1, INS promoter inh 14, NPY Y1 blocker 4, NPY1 pot ag 6, NPY2 pot ag 8 and RAM 5-FOA 1.
`CCOC(=O)C1(C)NC(c2ccc(OC)cc2OC)C2C(=O)N(c3cccc(OC)c3)C(=O)C21` (stereo not given) gave RAM network inh 0, NPY Y2 blocker 1, NPY Y1 blocker 7, NPY1 pot ag -3 and NPY2 pot ag 11.

Bioassay records (PubChem BioAssay)
